# Where two headings read alike, the source gives them in different places.
# Columns and labels:
# [1] = target: human GluN1/GluN2B receptors (Homo sapiens, UniProt Q05586+Q13224); assay type: cell-based; details: for IC50: n = 6−12; for %control at 1 μM, mean (99% CI), GluN2B: 1 μM compound, percent of maximal response to 100 μM glutamate/glycine
# [2] = tested on: GluN1/GluN2A/GluN2A (2A/2A); assay: Inhibition of diheteromeric 2A/2A receptors; assay type: cell-based; details: wild-type 2A/2A, 1 μM compound
# In short: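 Xenopus laevis stage VI oocytes injected with 5–10 ng receptor cRNA and kept at 15 °C in Barth's medium. Two-electrode voltage clamp run 2–7 days later at room temperature, holding −40 mV, in 90 mM NaCl, 1 KCl, 10 HEPES, 0.5 BaCl2, 0.01 EDTA, pH 7.4. Test compound (20 mM DMSO stock; final DMSO 0.05–0.5%) co-applied with 100 μM glutamate/100 μM glycine. Response given as % of response to agonists alone.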
# [3] = LogD by shake-flask method with 18F-labeled tracers; assay type: physicochemical; details: pH 7.4
# [4] = target: GluN2B subunit (Rattus norvegicus, UniProt P35439+Q00960); assay: In vitro autoradiography in rat brain sections; assay type: binding
# [5] = tested on: GluN2B subunit; assay: In vitro autoradiography in NHP brain sections; assay type: binding; details: self-blocking 13 10 μM
# In short: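 Brain sections (20 μm) preincubated 20 min in 50 mM Tris-HCl pH 7.4 at room temperature, then incubated 60 min at room temperature with 18F-labelled test compound (37 kBq/mL, 1.58 nM). Self-block: 30 min pretreatment with unlabelled test compound (10 μM, 0.1% DMSO, 1% ethanol in buffer), then cold-buffer wash. Washed, dried, exposed to imaging plates overnight. Regional signal (gray value/unit area) expressed as a ratio to forebrain white matter.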
# [6] = Whole body ex vivo biodistribution in mice
# In short: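 Female CD1 (ICR) mice (8 weeks, 23–27 g) were injected via tail vein with tracer, 740 kBq/100 μL saline containing 5% ethanol. Animals were killed at 2, 10, 30 and 60 min. Organs were removed, weighed and gamma-counted. %ID/g of wet tissue (stomach as %ID/organ) was calculated against diluted aliquots of the injected dose, with decay correction.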
# [7] = Radiometabolite analysis in mice; assay type: in vivo; details: ICR mice, 15 min post injection, n = 2
# In short: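 Female CD1 (ICR) mice (8 weeks, 23–27 g) received tracer IV via tail vein and were killed at 15 min. Plasma was deproteinized with ice-cold CH3CN, and brain was homogenized in ice-cold CH3CN, with repeated centrifugation at 4 °C. Supernatants were spiked with unlabelled reference and run on C18 radioHPLC (CH3CN/H2O 55/45, 5 mL/min). Fractions were gamma-counted; parent % = parent counts/total counts × 100.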
# [8] = IC50, mean, 100 μM glutamate/glycine coapplied with increasing concentrations
# [9] = pIC50, mean (95% CI), 100 μM glutamate/glycine
# [10] = rat, self-blocking 13 10 μM, n = 3
# [11] = remained high until 10 min post injection
# Sequence of human GluN1/GluN2B receptors (Q13224 27-1484, other chains not shown): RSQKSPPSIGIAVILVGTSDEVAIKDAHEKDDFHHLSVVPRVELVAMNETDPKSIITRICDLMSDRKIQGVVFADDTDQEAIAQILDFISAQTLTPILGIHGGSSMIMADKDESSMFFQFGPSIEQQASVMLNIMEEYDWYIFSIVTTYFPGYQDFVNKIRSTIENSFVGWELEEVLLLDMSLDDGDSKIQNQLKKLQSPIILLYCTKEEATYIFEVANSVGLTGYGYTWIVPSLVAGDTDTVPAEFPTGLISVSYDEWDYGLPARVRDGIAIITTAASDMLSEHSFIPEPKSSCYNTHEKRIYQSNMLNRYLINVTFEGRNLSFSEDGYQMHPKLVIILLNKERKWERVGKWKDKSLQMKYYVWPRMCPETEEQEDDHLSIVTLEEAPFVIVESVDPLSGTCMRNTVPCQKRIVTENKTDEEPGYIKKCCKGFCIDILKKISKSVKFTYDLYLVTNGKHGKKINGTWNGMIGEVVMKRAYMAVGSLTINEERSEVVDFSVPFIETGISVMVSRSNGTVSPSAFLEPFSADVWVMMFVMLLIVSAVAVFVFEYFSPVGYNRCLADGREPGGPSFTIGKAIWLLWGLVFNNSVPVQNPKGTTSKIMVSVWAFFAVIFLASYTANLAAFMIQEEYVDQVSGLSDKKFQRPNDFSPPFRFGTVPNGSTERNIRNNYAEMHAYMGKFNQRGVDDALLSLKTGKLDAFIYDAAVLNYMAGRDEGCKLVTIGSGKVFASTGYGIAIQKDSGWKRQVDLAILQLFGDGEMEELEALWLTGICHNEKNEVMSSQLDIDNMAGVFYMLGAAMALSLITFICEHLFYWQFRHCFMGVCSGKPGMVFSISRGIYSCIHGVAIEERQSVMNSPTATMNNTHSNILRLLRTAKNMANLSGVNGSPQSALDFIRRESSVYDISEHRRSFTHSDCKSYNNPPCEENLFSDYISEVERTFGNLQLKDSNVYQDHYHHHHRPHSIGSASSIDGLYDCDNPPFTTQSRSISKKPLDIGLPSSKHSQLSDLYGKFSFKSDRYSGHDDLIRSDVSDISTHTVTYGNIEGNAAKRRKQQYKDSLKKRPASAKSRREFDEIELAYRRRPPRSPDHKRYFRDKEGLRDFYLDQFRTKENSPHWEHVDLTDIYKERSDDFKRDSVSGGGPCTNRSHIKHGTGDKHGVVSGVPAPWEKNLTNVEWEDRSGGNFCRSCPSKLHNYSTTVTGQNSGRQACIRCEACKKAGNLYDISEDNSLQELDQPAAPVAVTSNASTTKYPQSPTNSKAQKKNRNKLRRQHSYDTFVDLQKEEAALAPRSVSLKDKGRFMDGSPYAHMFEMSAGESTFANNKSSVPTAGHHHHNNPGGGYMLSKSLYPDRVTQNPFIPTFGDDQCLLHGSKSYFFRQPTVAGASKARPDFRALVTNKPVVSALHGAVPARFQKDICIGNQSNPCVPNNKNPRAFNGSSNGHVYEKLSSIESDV
# Sequence of GluN2B subunit (Rattus norvegicus, UniProt P35439+Q00960) (Q00960 27-1482, other chains not shown): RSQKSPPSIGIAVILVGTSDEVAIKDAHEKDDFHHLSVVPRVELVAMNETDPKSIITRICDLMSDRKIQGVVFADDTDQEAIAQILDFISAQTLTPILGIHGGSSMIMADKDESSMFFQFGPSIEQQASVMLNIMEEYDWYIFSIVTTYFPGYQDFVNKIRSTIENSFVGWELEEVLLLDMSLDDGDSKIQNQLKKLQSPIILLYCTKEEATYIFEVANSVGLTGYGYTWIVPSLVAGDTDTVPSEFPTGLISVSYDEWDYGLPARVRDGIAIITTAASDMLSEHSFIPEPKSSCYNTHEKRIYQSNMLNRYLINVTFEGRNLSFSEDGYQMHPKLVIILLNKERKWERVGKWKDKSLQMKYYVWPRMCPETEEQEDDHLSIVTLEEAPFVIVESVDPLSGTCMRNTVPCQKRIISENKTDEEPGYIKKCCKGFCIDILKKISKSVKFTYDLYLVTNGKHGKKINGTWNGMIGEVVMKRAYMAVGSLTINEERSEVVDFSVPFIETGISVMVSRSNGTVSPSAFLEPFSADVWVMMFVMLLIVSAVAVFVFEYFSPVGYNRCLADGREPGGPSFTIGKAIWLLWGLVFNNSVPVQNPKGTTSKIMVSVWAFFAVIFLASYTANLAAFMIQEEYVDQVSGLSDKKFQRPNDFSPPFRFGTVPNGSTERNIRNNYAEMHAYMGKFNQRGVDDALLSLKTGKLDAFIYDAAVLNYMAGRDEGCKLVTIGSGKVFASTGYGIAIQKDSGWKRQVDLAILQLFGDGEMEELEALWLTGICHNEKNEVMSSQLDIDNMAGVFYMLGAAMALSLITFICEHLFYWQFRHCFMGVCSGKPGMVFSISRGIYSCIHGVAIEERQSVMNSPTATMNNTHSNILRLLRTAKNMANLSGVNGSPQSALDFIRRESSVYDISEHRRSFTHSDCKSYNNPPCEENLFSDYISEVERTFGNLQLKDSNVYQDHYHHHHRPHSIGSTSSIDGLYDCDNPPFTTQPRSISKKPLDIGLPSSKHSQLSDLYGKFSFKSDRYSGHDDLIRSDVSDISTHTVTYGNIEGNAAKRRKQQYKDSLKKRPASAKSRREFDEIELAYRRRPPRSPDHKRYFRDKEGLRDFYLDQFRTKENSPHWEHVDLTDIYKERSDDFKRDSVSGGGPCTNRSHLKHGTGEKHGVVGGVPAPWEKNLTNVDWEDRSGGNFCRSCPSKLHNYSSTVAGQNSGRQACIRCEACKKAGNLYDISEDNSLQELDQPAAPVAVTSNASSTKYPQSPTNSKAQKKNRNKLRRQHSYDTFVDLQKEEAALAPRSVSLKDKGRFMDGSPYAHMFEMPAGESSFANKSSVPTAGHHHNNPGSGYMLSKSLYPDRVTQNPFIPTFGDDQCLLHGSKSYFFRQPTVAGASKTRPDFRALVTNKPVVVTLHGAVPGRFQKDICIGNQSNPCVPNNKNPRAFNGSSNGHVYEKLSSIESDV
smiles,measurement,setting,value
"COc1cnc(OCc2cn(-c3ccc(Br)c(F)c3)nn2)nc1 [Compound 12, 2-((1-(4-Bromo-3-fluorophenyl)-1H-1,2,3-triazol-4-yl)methoxy)-5-methoxypyrimidine]",IC50,[1]; [8],339 nM
same,IC50,[1]; [9],282 nM
"COc1cnc(OCc2cn(-c3ccc(F)c(C)c3)nn2)nc1 [Compound 13, 2-((1-(4-Fluoro-3-methylphenyl)-1H-1,2,3-triazol-4-yl)methoxy)-5-methoxypyrimidine]","%control at 1 μM, mean (99% CI), GluN2B",[1],"17 (11, 23) %"
same,sensitivity of 2A/2A responses,[2],insensitive
same,logD,[3],2.89 ± 0.037
"COc1cnc(OCc2cn(-c3ccc(C)c(F)c3)nn2)nc1 [Compound 14, 2-((1-(3-Fluoro-4-methylphenyl)-1H-1,2,3-triazol-4-yl)methoxy)-5-methoxypyrimidine]",IC50,[1]; [8],89 nM
same,IC50,[1]; [9],75.9 nM
"COc1cnc(OCc2cn(-c3ccc(F)c(Br)c3)nn2)nc1 [Compound 11, 2-((1-(3-Bromo-4-fluorophenyl)-1H-1,2,3-triazol-4-yl)methoxy)-5-methoxypyrimidine]","%control at 1 μM, mean (99% CI), GluN2B",[1],"13 (7, 19) %"
same,IC50,[1]; [8],19 nM
same,IC50,[1]; [9],19.1 nM
same,sensitivity of 2A/2A responses,[2],insensitive
same,logD,[3],3.14 ± 0.037
"COc1cnc(OCc2cn(-c3ccc([18F])c(C)c3)nn2)nc1 [[^18F]13, 2-((1-(4-[^18F]fluoro-3-methylphenyl)-1H-1,2,3-triazol-4-yl)methoxy)-5-methoxypyrimidine]",logD,[3],2.89
same,reduction of uptake by self-blocking,"[4]; rat brain sections, cold compound 13 10 μM",~ 90%
same,"specific binding, frontal cortex",[4]; [10],94%
same,"specific binding, hippocampus",[4]; [10],94%
same,"specific binding, striatum",[4]; [10],92%
same,"specific binding, thalamus",[4]; [10],88%
same,"specific binding, caudate nucleus",[5],79%
same,"specific binding, entorhinal cortex",[5],89%
same,"specific binding, insular cortex",[5],82%
same,"specific binding, putamen",[5],73%
same,"specific binding, thalamus",[5],53%
same,"specific binding, hippocampus",[5]; n = 3,87%
same,bone uptake,[6],< 2 %ID/g
same,"initial uptake in heart, lung, kidney, liver, and small intestine",[6]; 2 min postinjection,> 5 % ID/g
same,"uptake in heart, lung, kidney, spleen, pancreas, and muscle",[6]; 60 min postinjection,< 0.6 % ID/g
same,brain uptake at 2 min (brain2min),"[6]; i.v., 2 min post injection",3.60 % ID/g
same,brain uptake at 10 min,"[6]; i.v., 10 min post injection",0.72 %ID/g
same,brain uptake at 60 min,"[6]; i.v., 60 min post injection",0.018 % ID/g
same,liver uptake,[6]; [11],20.84 % ID/g
same,small intestine uptake,[6]; [11],39.15 % ID/g
same,parent fraction in brain,[7],56.6%
same,parent fraction in liver,[7],5.1%
same,parent fraction in plasma,[7],11.8%
